Test results from ChEMBL document CHEMBL1147000, “Synthesis and evaluation of succinoyl-caprolactam gamma-secretase inhibitors” (Bioorg Med Chem Lett, 2006).
In brackets after ≈: the same amount, converted by molar mass.

System: not listed separately
Test: Half life in Beagle dog at 1 mg/kg, po
Type: ADME, organism-based, Canis lupus familiaris
Parameters: dose 1 mg/kg, route oral
Conditions: in vivo
In short: (§1)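 Beagle dogs were dosed in cassette format with up to nine other compounds. Doses were kept low to limit interactions: 0.25 mg/kg iv and 0.5 or 1.0 mg/kg po. Pharmacokinetic parameters were derived from these dosings.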

Compound	half-life
CCCC(C(N)=O)C(CC(C)C)C(=O)N[C@H]1CCCCN(Cc2cccc(-c3ccc(F)c(Cl)c3)c2)C1=O (single isomer, unassigned)	1.3 h

System: not listed separately
Test: Cmax in Beagle dog at 0.5 mg/kg, po
Type: ADME, organism-based, Canis lupus familiaris
Parameters: dose 0.5 mg/kg, route oral
Conditions: in vivo
In short: as §1

Compound	Cmax
CCC[C@H](C(N)=O)[C@@H](CC(C)C)C(=O)N[C@H]1CCCCN(Cc2cccc(Nc3ccccc3)c2)C1=O	17 nM
CCC[C@H](C(N)=O)[C@@H](CC(C)C)C(=O)N[C@H]1CCCCN(Cc2cccc(Oc3ccccc3)c2)C1=O	25 nM

Target: Matrix metalloproteinase-9 (Homo sapiens, UniProt P14780)
Test: Inhibition of MMP9
Conditions: not given

Chain of Matrix metalloproteinase-9 (P14780 whole entry): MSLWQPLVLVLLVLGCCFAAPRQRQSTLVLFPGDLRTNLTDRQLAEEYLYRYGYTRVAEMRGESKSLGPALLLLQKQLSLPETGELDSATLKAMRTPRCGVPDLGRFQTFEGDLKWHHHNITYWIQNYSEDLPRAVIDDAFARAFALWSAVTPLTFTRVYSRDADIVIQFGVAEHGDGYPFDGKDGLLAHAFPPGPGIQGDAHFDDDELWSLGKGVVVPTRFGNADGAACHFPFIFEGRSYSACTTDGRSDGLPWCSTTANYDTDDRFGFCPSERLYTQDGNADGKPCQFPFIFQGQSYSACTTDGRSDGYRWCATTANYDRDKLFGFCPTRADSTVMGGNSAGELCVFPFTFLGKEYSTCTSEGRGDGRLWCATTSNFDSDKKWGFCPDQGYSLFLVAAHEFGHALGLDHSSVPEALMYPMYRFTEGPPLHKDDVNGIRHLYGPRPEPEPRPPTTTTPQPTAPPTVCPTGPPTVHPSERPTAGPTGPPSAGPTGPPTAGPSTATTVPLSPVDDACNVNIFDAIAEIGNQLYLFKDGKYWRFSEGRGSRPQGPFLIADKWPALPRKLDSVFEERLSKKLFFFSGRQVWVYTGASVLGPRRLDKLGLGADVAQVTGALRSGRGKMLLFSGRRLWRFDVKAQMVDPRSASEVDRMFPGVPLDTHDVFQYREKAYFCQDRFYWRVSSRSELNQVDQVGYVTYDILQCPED

Compound	Ki
CCC[C@H](C(=O)NO)[C@@H](CC(C)C)C(=O)N[C@H]1CCCCN(Cc2cccc(Oc3ccccc3)c2)C1=O	5 nM

System: not listed separately
Test: Cmax in Beagle dog at 1 mg/kg, po
Type: ADME, organism-based, Canis lupus familiaris
Parameters: dose 1 mg/kg, route oral
Conditions: in vivo
In short: as §1

Compound	Cmax
CCCC(C(N)=O)C(CC(C)C)C(=O)N[C@H]1CCCCN(Cc2cccc(-c3ccc(F)c(Cl)c3)c2)C1=O (single isomer, unassigned)	116 nM

System: HEK293
Test: Inhibition of beta-amyloid peptide production in HEK293 cell line
Type: functional, cell-based
Conditions: Homo sapiens

Compound	IC50
CCC[C@H](C(=O)NO)[C@@H](CC(C)C)C(=O)N[C@H]1CCCCN(Cc2cccc(Oc3ccccc3)c2)C1=O	500 nM
CCC[C@H](C(=O)OC)[C@@H](CC(C)C)C(=O)N[C@H]1CCCCN(Cc2cccc(Oc3ccccc3)c2)C1=O	6000 nM
CCC[C@H](C(=O)NO)[C@@H](CC(C)C)C(=O)N[C@H]1CCCCN(Cc2cccc(I)c2)C1=O	3000 nM
CCC[C@H](C(=O)N(C)OC)[C@@H](CC(C)C)C(=O)N[C@H]1CCCCN(Cc2cccc(Oc3ccccc3)c2)C1=O	5000 nM
CCC[C@H](C(=O)NN)[C@@H](CC(C)C)C(=O)N[C@H]1CCCCN(Cc2cccc(Oc3ccccc3)c2)C1=O	1600 nM
CCC[C@H](C(N)=O)[C@@H](CC(C)C)C(=O)N[C@H]1CCCCN(Cc2cncc(-c3ccccn3)c2)C1=O	8800 nM
CCC[C@@H](CC(=O)NNC(=O)[C@@H](CCC)[C@@H](CC(C)C)C(=O)N[C@H]1CCCCN(Cc2cccc(Oc3ccccc3)c2)C1=O)C(=O)NO	> 10000 nM
CCC[C@H](C(=O)NNC(=O)[C@@H](CCC)[C@@H](CC(C)C)C(=O)N[C@H]1CCCCN(Cc2cccc(Oc3ccccc3)c2)C1=O)[C@@H](CC(C)C)C(N)=O	226 nM
CCC[C@H](C(=O)NOC)[C@@H](CC(C)C)C(=O)N[C@H]1CCCCN(Cc2cccc(Oc3ccccc3)c2)C1=O	5000 nM
CCC[C@H](C(=O)NC)[C@@H](CC(C)C)C(=O)N[C@H]1CCCCN(Cc2cccc(Oc3ccccc3)c2)C1=O	5000 nM
CCC[C@H](C(=O)NNC(=O)[C@@H](CC(N)=O)CC(C)C)[C@@H](CC(C)C)C(=O)N[C@H]1CCCCN(Cc2cccc(Oc3ccccc3)c2)C1=O	> 10000 nM
CCC[C@H](C(=O)NNC(=O)[C@H](CC(C)C)[C@@H]1CCNC1=O)[C@@H](CC(C)C)C(=O)N[C@H]1CCCCN(Cc2cccc(Oc3ccccc3)c2)C1=O	> 10000 nM
CCC[C@H](C(=O)O)[C@@H](CC(C)C)C(=O)N[C@H]1CCCCN(Cc2cccc(Oc3ccccc3)c2)C1=O	> 3000 nM
CCC[C@H](C(N)=O)[C@@H](CC(C)C)C(=O)N[C@H]1CCCCN(Cc2cncc(-c3ccc(F)c(Cl)c3)c2)C1=O	4 nM
CCC[C@H](C(N)=O)[C@@H](CC(C)C)C(=O)N[C@H]1CCCCN(Cc2cncc(-c3ccc(OC)cc3)c2)C1=O	32 nM
CCC[C@H](C(N)=O)[C@@H](CC(C)C)C(=O)N[C@H]1CCCCN(Cc2cncc(-c3ccc(C(F)(F)F)cc3)c2)C1=O	17 nM
CCC[C@H](C(N)=O)[C@@H](CC(C)C)C(=O)N[C@H]1CCCCN(Cc2cncc(-c3cccnc3)c2)C1=O	2200 nM
CCC[C@H](C(N)=O)[C@@H](CC(C)C)C(=O)N[C@H]1CCCCN(Cc2cccc(Oc3ccccc3)c2)C1=O	50 nM
CCCC(C(N)=O)C(CC(C)C)C(=O)N[C@H]1CCCCN(Cc2cccc(-c3ccc(F)c(Cl)c3)c2)C1=O (single isomer, unassigned)	17 nM

Target: Stromelysin-2 (Homo sapiens, UniProt P09238)
Test: Inhibition of MMP10
Conditions: not given

Chain of Stromelysin-2 (P09238 whole entry): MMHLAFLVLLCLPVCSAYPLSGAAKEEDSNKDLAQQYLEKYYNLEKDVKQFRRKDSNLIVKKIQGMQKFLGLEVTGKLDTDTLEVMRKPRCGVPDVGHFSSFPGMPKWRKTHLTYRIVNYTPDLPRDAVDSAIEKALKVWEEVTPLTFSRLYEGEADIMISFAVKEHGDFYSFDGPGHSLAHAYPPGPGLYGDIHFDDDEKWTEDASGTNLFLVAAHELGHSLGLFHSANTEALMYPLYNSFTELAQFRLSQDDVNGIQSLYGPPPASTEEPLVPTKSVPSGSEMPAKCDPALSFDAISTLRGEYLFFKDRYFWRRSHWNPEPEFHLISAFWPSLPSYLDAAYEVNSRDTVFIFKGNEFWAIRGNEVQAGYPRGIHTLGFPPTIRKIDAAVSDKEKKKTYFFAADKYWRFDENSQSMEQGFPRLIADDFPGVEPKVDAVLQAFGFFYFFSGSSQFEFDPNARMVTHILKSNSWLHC

Compound	Ki
CCC[C@H](C(=O)NO)[C@@H](CC(C)C)C(=O)N[C@H]1CCCCN(Cc2cccc(Oc3ccccc3)c2)C1=O	190 nM

Target: T1, Matrilysin (Homo sapiens, UniProt P09237)
T1 sequence (P09237 whole entry): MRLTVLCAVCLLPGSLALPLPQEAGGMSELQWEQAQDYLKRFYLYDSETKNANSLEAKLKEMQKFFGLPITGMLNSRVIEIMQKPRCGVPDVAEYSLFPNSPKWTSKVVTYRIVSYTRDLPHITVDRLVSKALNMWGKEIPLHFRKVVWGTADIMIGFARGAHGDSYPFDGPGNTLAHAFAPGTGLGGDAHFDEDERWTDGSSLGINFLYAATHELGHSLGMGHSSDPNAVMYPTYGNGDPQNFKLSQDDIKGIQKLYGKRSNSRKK
Test: Inhibition of MMP7
Conditions: not given

Compound	Ki
CCC[C@H](C(=O)NO)[C@@H](CC(C)C)C(=O)N[C@H]1CCCCN(Cc2cccc(Oc3ccccc3)c2)C1=O	660 nM

System: not listed separately
Test: Percent of unbound ligand in Beagle dog at 0.5 mg/kg, po
Type: ADME, organism-based, Canis lupus familiaris
Parameters: dose 0.5 mg/kg, route oral
Conditions: in vivo

Compound	fraction unbound
CCC[C@H](C(N)=O)[C@@H](CC(C)C)C(=O)N[C@H]1CCCCN(Cc2cccc(Nc3ccccc3)c2)C1=O	0.015
CCC[C@H](C(N)=O)[C@@H](CC(C)C)C(=O)N[C@H]1CCCCN(Cc2cccc(Oc3ccccc3)c2)C1=O	0.004

Target: 72 kDa type IV collagenase (Homo sapiens, UniProt P08253)
Test: Inhibition of MMP2
Conditions: not given

Chain of 72 kDa type IV collagenase (P08253 whole entry): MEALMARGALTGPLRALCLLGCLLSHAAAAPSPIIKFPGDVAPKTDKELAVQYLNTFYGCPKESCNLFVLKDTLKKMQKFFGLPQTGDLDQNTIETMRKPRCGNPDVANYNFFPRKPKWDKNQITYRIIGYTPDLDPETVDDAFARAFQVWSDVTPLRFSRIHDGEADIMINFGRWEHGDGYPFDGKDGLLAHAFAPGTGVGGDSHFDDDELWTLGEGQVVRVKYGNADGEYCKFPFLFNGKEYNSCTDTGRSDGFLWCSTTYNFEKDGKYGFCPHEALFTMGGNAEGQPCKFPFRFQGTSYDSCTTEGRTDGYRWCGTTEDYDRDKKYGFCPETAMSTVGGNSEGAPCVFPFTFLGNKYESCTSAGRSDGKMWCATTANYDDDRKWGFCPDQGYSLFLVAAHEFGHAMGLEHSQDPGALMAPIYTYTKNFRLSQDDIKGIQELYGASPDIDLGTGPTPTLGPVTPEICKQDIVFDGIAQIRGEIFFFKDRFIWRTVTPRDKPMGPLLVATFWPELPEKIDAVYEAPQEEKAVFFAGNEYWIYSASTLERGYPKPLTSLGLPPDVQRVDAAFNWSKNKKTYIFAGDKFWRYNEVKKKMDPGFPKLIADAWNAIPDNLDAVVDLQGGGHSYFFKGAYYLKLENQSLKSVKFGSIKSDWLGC

Compound	Ki
CCC[C@H](C(=O)NO)[C@@H](CC(C)C)C(=O)N[C@H]1CCCCN(Cc2cccc(Oc3ccccc3)c2)C1=O	7 nM

Target: T2, Interstitial collagenase (Homo sapiens, UniProt P03956)
T2 sequence (P03956 whole entry): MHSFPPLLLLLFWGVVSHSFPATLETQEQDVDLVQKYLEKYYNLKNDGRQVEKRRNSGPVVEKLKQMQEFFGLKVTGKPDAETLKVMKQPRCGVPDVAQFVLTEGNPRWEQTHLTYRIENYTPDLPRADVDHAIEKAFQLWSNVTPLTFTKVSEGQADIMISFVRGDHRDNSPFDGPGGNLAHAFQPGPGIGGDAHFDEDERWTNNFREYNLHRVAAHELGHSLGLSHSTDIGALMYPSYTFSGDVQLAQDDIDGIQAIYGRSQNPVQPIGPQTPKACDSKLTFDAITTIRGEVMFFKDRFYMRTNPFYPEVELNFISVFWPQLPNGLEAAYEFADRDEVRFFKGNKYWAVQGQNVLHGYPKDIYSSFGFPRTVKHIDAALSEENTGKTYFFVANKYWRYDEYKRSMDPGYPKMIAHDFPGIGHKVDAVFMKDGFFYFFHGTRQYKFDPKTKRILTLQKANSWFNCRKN
Test: Inhibition of MMP1
Conditions: not given

Compound	Ki
CCC[C@H](C(=O)NO)[C@@H](CC(C)C)C(=O)N[C@H]1CCCCN(Cc2cccc(Oc3ccccc3)c2)C1=O	21 nM

System: not listed separately
Test: Half life in Beagle dog at 0.5 mg/kg, po
Type: ADME, organism-based, Canis lupus familiaris
Parameters: dose 0.5 mg/kg, route oral
Conditions: in vivo
In short: as §1

Compound	half-life
CCC[C@H](C(N)=O)[C@@H](CC(C)C)C(=O)N[C@H]1CCCCN(Cc2cccc(Nc3ccccc3)c2)C1=O	1 h
CCC[C@H](C(N)=O)[C@@H](CC(C)C)C(=O)N[C@H]1CCCCN(Cc2cccc(Oc3ccccc3)c2)C1=O	0.5 h

System: not listed separately
Test: Oral bioavailability in Beagle dog at 1 mg/kg, po
Type: ADME, organism-based, Canis lupus familiaris
Conditions: in vivo
In short: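 Beagle dogs given compounds in cassette format with up to nine other compounds. Doses were kept low to limit interactions: 0.25 mg/kg iv, and 0.5 or 1.0 mg/kg po.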

Compound	bioavailability
CCCC(C(N)=O)C(CC(C)C)C(=O)N[C@H]1CCCCN(Cc2cccc(-c3ccc(F)c(Cl)c3)c2)C1=O (single isomer, unassigned)	25%

System: Canis familiaris
Test: Volume of distribution in Beagle dog at 1 mg/kg, po
Type: ADME, organism-based, Canis lupus familiaris
Parameters: dose 1 mg/kg, route oral
Conditions: in vivo
In short: as §1

Compound	Vss
CCCC(C(N)=O)C(CC(C)C)C(=O)N[C@H]1CCCCN(Cc2cccc(-c3ccc(F)c(Cl)c3)c2)C1=O (single isomer, unassigned)	0.8 L/kg

Target: Collagenase 3 (Homo sapiens, UniProt P45452)
Test: Inhibition of MMP13
Conditions: not given

Compound	Ki
CCC[C@H](C(=O)NO)[C@@H](CC(C)C)C(=O)N[C@H]1CCCCN(Cc2cccc(Oc3ccccc3)c2)C1=O	10 nM

System: not listed separately
Test: Solubility at pH 7.4
Type: physicochemical
Conditions: buffer

Compound	solubility
CCC[C@H](C(N)=O)[C@@H](CC(C)C)C(=O)N[C@H]1CCCCN(Cc2cccc(Oc3ccccc3)c2)C1=O	1 µg/mL (≈ 1.97 µM)
CCCC(C(N)=O)C(CC(C)C)C(=O)N[C@H]1CCCCN(Cc2cccc(-c3ccc(F)c(Cl)c3)c2)C1=O (single isomer, unassigned)	0.1 µg/mL (≈ 0.184 µM)

System: Canis familiaris
Test: Volume of distribution in Beagle dog at 0.5 mg/kg, po
Type: ADME, organism-based, Canis lupus familiaris
Parameters: dose 0.5 mg/kg, route oral
Conditions: in vivo
In short: as §1

Compound	Vss
CCC[C@H](C(N)=O)[C@@H](CC(C)C)C(=O)N[C@H]1CCCCN(Cc2cccc(Nc3ccccc3)c2)C1=O	0.4 L/kg
CCC[C@H](C(N)=O)[C@@H](CC(C)C)C(=O)N[C@H]1CCCCN(Cc2cccc(Oc3ccccc3)c2)C1=O	1.3 L/kg

Target: Matrix metalloproteinase-14 (Homo sapiens, UniProt P50281)
Test: Inhibition of MMP14
Conditions: not given

Compound	Ki
CCC[C@H](C(=O)NO)[C@@H](CC(C)C)C(=O)N[C@H]1CCCCN(Cc2cccc(Oc3ccccc3)c2)C1=O	1200 nM

Target: Disintegrin and metalloproteinase domain-containing protein 17 (Homo sapiens, UniProt P78536)
Conditions: not given

Chain of Disintegrin and metalloproteinase domain-containing protein 17 (P78536 whole entry, the tested form may be a part): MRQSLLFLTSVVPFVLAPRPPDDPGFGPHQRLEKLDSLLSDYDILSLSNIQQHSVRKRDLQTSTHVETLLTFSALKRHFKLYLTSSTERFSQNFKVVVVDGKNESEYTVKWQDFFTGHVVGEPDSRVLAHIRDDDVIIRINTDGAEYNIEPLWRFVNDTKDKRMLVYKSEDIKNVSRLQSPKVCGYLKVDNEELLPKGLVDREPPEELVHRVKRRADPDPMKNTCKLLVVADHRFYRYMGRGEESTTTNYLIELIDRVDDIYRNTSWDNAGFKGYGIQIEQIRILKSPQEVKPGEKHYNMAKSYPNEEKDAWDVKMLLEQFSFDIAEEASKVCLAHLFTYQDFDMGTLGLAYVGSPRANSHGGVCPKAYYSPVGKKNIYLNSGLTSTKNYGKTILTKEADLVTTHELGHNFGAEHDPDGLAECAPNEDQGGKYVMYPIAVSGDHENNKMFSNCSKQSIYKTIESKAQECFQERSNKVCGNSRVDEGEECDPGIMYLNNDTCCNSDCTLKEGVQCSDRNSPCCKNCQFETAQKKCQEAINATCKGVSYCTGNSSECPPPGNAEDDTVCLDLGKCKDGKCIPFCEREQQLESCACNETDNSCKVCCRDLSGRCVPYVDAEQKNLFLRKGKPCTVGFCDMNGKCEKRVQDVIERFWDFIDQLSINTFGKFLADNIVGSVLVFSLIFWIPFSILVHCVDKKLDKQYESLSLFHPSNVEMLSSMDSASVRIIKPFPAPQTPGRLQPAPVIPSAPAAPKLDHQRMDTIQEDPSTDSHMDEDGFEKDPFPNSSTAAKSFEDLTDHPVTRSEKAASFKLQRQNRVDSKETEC

Compound	Ki
CCC[C@H](C(=O)NO)[C@@H](CC(C)C)C(=O)N[C@H]1CCCCN(Cc2cccc(Oc3ccccc3)c2)C1=O	4 nM

System: not listed separately
Test: Oral bioavailability in Beagle dog at 0.5 mg/kg, po
Type: ADME, organism-based, Canis lupus familiaris
Conditions: in vivo
In short: as §1

Compound	bioavailability
CCC[C@H](C(N)=O)[C@@H](CC(C)C)C(=O)N[C@H]1CCCCN(Cc2cccc(Nc3ccccc3)c2)C1=O	3%
CCC[C@H](C(N)=O)[C@@H](CC(C)C)C(=O)N[C@H]1CCCCN(Cc2cccc(Oc3ccccc3)c2)C1=O	8%

System: not listed separately
Test: Inhibition of gamma secretase mediated Notch1 signalling in NIH3T3 cells
Type: functional, cell-based
Conditions: Mus musculus
In short: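 NIH3T3 cells were grown in DMEM with 10% calf serum, penicillin/streptomycin, 2 mM L-glutamine and 1 mM pyruvate. They were transiently batch-transfected for 24 h with mouse Notch-1 ΔE, vector DNA and a CBF1-luciferase reporter (four tandem CBF1 binding elements). Cells were then replated in defined medium with 0.0125% BSA, treated with serial compound dilutions for 20 h, and read by luciferase luminescence.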

Compound	IC50
CCC[C@H](C(N)=O)[C@@H](CC(C)C)C(=O)N[C@H]1CCCCN(Cc2cccc(Nc3ccccc3)c2)C1=O	64 nM
CCC[C@H](C(N)=O)[C@@H](CC(C)C)C(=O)N[C@H]1CCCCN(Cc2cccc(Oc3ccccc3)c2)C1=O	82 nM
CCCC(C(N)=O)C(CC(C)C)C(=O)N[C@H]1CCCCN(Cc2cccc(-c3ccc(F)c(Cl)c3)c2)C1=O (single isomer, unassigned)	18 nM

System: not listed separately
Test: Clearance in Beagle dog at 0.5 mg/kg, po
Type: ADME, organism-based, Canis lupus familiaris
Parameters: dose 0.5 mg/kg, route oral
Conditions: in vivo
In short: as §1

Compound	CL/F
CCC[C@H](C(N)=O)[C@@H](CC(C)C)C(=O)N[C@H]1CCCCN(Cc2cccc(Nc3ccccc3)c2)C1=O	10 mL/min/kg
CCC[C@H](C(N)=O)[C@@H](CC(C)C)C(=O)N[C@H]1CCCCN(Cc2cccc(Oc3ccccc3)c2)C1=O	31.7 mL/min/kg

System: not listed separately
Test: Clearance in Beagle dog at 1 mg/kg, po
Type: ADME, organism-based, Canis lupus familiaris
Parameters: dose 1 mg/kg, route oral
Conditions: in vivo
In short: as §1

Compound	CL/F
CCCC(C(N)=O)C(CC(C)C)C(=O)N[C@H]1CCCCN(Cc2cccc(-c3ccc(F)c(Cl)c3)c2)C1=O (single isomer, unassigned)	6.67 mL/min/kg
